Data on twelve compounds can be found in ChEMBL document CHEMBL1157203, “Synthesis and cytotoxic activity of gamma-aryl substituted alpha-alkylidene-gamma-lactones and alpha-alkylidene-gamma-lactams” (Bioorg Med Chem, 2008).

Where “and” joins values, the source holds several entries; their conditions need not be identical. Equal values may be shown once.

What all share (assay type): functional, cell-based
For one test, the system named is L1210. Briefly: Cytotoxicity against mouse L1210 cells after 48 hrs by tetrazolium dye method.
A further test has as its system HL-60. Briefly: Cytotoxicity against human HL60 cells after 48 hrs by MTT assay. The method in brief: (§1)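 HL-60 (promyelocytic) and NALM-6 (lymphoblastic) cells grown in RPMI 1640 with 10% heat-inactivated FBS, streptomycin and penicillin, 37 °C, 5% CO2. Exponentially growing cells seeded at 8×10^3/well. Compounds prepared fresh from DMSO stocks and tested at 10^-7 to 10^-3 M for 46 h, then MTT 2 h. Formazan dissolved in 20% SDS/50% DMF pH 4.7, absorbance 562 and 630 nm. IC50 taken from concentration-response curves, means of at least 6 repeats ± SD.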
(In general: Tetrazolium dyes change colour on reduction, which living cells bring about.)

In another test the test system is NALM-6. Briefly: Cytotoxicity against human NALM6 cells after 48 hrs by MTT assay. The method in brief:
as §1

Regarding `C=C1CC(c2ccc(Br)cc2)OC1=O` (configuration not stated), the IC50 (commonly the concentration that inhibits the measured activity by half) was 1.3 µM in the test with L1210 (Mus musculus, L1210, 48 h); 20.3 µM in the test on HL-60 (Homo sapiens, HL-60, 48 h); 85.3 µM in the test with NALM-6 (Homo sapiens, NALM-6, 48 h).

For the compound `CC(C)/C=C1\CC(c2ccccc2)N(C)C1=O` (configuration not stated), the IC50 in the test on L1210 (Mus musculus, L1210, 48 h) is greater than 50 µM; with HL-60 (Homo sapiens, HL-60, 48 h), 81.3 µM; with NALM-6 (Homo sapiens, NALM-6, 48 h) it was 351 µM.

In the case of `C=C1CC(c2ccc(OC)cc2)N(C)C1=O` (configuration not stated), the IC50 was greater than 50 µM in the test on L1210 (Mus musculus, L1210, 48 h); 611 µM with HL-60 (Homo sapiens, HL-60, 48 h); 523 µM in the test with NALM-6 (Homo sapiens, NALM-6, 48 h).

Regarding `C=C1C(=O)OC(c2ccc(OC)cc2)C1C` (configuration not stated), the IC50 in the test with L1210 (l1210) was 14.2 µM and 3.65 µM; with HL-60 (hl-60) it was 37.9 µM and 5.69 µM; in the test on NALM-6 (nalm-6), 38.6 µM and 5.23 µM.

`C=C1CC(c2ccccc2)N(C)C1=O` (configuration not stated): the IC50 in the test on L1210 (Mus musculus, L1210, 48 h) is greater than 50 µM; in the test with HL-60 (Homo sapiens, HL-60, 48 h) it was 989 µM; with NALM-6 (Homo sapiens, NALM-6, 48 h), 553 µM.

On to `CC(C)/C=C1/CC(c2ccccc2)OC1=O` (configuration not stated), for which the IC50 is greater than 50 µM with L1210 (Mus musculus, L1210, 48 h); 159 µM in the test on HL-60 (Homo sapiens, HL-60, 48 h); 483 µM in the test on NALM-6 (Homo sapiens, NALM-6, 48 h).

Take `C=C1C(=O)OC(c2ccc(Br)cc2)C1C` (configuration not stated): the IC50 was 7.5 µM and 1.55 µM with L1210 (l1210); 41.8 µM and 5.05 µM in the test with HL-60 (hl-60).

As to `C=C1CC(c2cccc3ccccc23)OC1=O` (configuration not stated), the IC50 in the test with L1210 (Mus musculus, L1210, 48 h) is 4.3 µM; in the test with HL-60 (Homo sapiens, HL-60, 48 h) it was 4.42 µM; with NALM-6 (Homo sapiens, NALM-6, 48 h), 3.86 µM.

Turning to `C=C1CC(c2ccc(Br)cc2)N(C)C1=O` (configuration not stated), the IC50 in the test on L1210 (Mus musculus, L1210, 48 h) is greater than 50 µM; in the test with HL-60 (Homo sapiens, HL-60, 48 h), 220 µM; with NALM-6 (Homo sapiens, NALM-6, 48 h), 141 µM.

For `C=C1CC(c2ccccc2)OC1=O` (configuration not stated), the IC50 with L1210 (Mus musculus, L1210, 48 h) is 1.4 µM; with HL-60 (Homo sapiens, HL-60, 48 h) it was 36.9 µM; with NALM-6 (Homo sapiens, NALM-6, 48 h), 9.13 µM.

Consider `C=C1C(=O)OC(c2ccccc2)C1C` (configuration not stated), for which the IC50 with L1210 (l1210) was 4 µM and 28 µM; in the test with HL-60 (Homo sapiens, HL-60, 48 h), 8.97 µM; with HL-60 (hl-60) it was 8.97 µM; in the test with NALM-6 (Homo sapiens, NALM-6, 48 h) it was 7.91 µM; with NALM-6 (nalm-6), 7.91 µM.

Consider `O=C1OC(c2ccccc2)C/C1=C\c1ccccc1` (configuration not stated), for which the IC50 was greater than 50 µM in the test with L1210 (Mus musculus, L1210, 48 h); greater than 1000 µM with HL-60 (Homo sapiens, HL-60, 48 h); 497 µM with NALM-6 (Homo sapiens, NALM-6, 48 h).
